STAT3 act = activators of IL-6 induced STAT3 signaling | U3A cells, IL-6 STAT3-luciferase reporter, luminescence; 100% = signal with IL-6 EC80 alone | activation (% of control), % at 5.6 µM | 190,000 tested, 0.91% active | AID 871;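 active = activation above the screen-wide mean of compound activation plus 3 SD, cut at about 130% in these data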;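 note: 0% = background luminescence of wells with medium and substrate only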
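Test system: STAT3-luciferase reporter U3A cells; Detection: reporter luminescence signal; Times: 1 h compound pre-exposure, 6 h IL-6 stimulation, 37 °C; Benchmarks: IL-6-only high control; Also added: IL-6 stimulus at 33 ng/mL final.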
NF-kB neuron act = raises NF-kB expression in human neuronal cells | NF-kB reporter expression; active compounds read high | fold change at 12.5 µM | 190,000 tested, 1.6% active; in the data active = fold change above about 3.3
STAT1 act = increases IFN-gamma driven STAT1 reporter signal | NIH 3T3 STAT1-luciferase reporter, luminescence; 100% = IFN-gamma alone, no compound | activation (% of control), % at 5.5 µM | 200,000 tested, 2.6% active;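 active = activation above the screen-wide mean activation plus 3 SD, cut at about 130% in these data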;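 note: raw ratio to IFN-gamma control signal so 100% means no change and 0% no light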
STAT3 blocker = reduces IL-6 driven STAT3 reporter signal; AID 862; U3A cells, IL-6 STAT3-luciferase reporter, luminescence; host cell line lacks STAT1; 190,000 tested, 0.89% active; inhibition, % at 5.5 µM;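 active = inhibition above the mean inhibition across all screened compounds plus 3 SD, cut at about 44% in these data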;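 note: 0% = DMSO only wells and 100% = 100 µM nifuroxazide control wells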
STAT1 inh = STAT1 signaling inhibition | inhibition, % at 5.5 µM | 200,000 tested, 0.35% active | NIH 3T3 STAT1-luciferase reporter, IFN-gamma, luminescence;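 active = inhibition above a set limit, the mean inhibition across all tested compounds plus 3 SD, cut at about 34% in these data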;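 note: 0% = IFN-gamma with DMSO and 100% = IFN-gamma with 300 µM nifuroxazide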
APP 5'UTR act = activates APP 5'UTR luciferase reporter; SH-SY5Y APP 5'UTR luciferase reporter, luminescence; zero percent = DMSO vehicle wells; activation, % at 2 µM; 190,000 tested, 1% active;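 active = activation above a set limit, based on mean plus 3 SD of controls, cut at about 140% in these data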
An asterisk follows results filed as active; x = no result shown. Sampled rows, rich in hits. Any-hit rate of the full collection: about 4.9%.

SMILES	STAT3 act	NF-kB neuron act	STAT1 act	STAT3 blocker	STAT1 inh	APP 5'UTR act
Cc1ccc(-n2ncc(Cl)c2C(=O)NC2CC2)cc1	111	3	141*	-8	-47	98
C=CCSc1n[nH]c(-c2ccc(OC)cc2)n1	90	2.6	140*	15	-44	56
CCCc1cc2c(=O)c(-c3ccccn3)coc2cc1OC	98	3.9*	136*	7	-39	16
COc1ccc2[nH]c3nc(SC(C)C)nnc3c2c1	87	5.1*	85	22	16	185*
CCOC(=O)c1c(C)oc2c1c(C(c1cccnc1)N1CCOCC1)c(O)c1ccccc12 (stereo not drawn)	133*	3.6*	100	-32	0	103
CC(C)c1ccc(OCc2nc(-c3ccccn3)no2)c(Br)c1	93	5.4*	138*	17	-41	182*
CC(=O)Nc1ccc(S(=O)(=O)Nc2nnc(CC(C)(C)C)s2)cc1	94	1.4	98	15	2	-2
C(=N\Nc1nc2ccccc2[nH]1)/c1cccs1	97	4.1*	148*	14	-54	137*
Cc1nn(Cc2ccccc2)c(C)c1NC(=O)CCCn1nc([N+](=O)[O-])cc1C	101	0.89	97	5	3	-2
CC[C@@H](C)C(NC(=O)OC(C)(C)C)c1cn([C@@H](Cc2cc3ccccc3[nH]2)C(=O)N2CCN(C(=O)OC(C)(C)C)CC2)nn1 (stereo partly drawn)	x	0.6	98	x	4	12
Cc1cc(SCC(=O)Nc2cccc(S(=O)(=O)N3CCOCC3)c2)nc2ccccc12	101	1.2	94	6	5	-12
O=c1cc(O)c(-c2ccccc2Cl)c(Cl)[nH]1	99	0.96	97	6	3	-2
COC(=O)c1ccc(COc2cc([N+](=O)[O-])cc3cccnc23)o1	100	1.3	95	3	4	-3
COc1ccccc1-c1ccc(Nc2ccc(C(=O)N3CCOCC3)cc2)nn1	94	1.3	106	9	-6	2
CCCC(=O)NCCc1cc(OC)c(OC)cc1Br	91	1.2	99	14	2	-11
CSc1nc(N)nc(-c2cccs2)c1C#N	90	1.2	106	16	-7	13
Cc1cc(C)cc(OCC(=O)NCC2CCCO2)c1 (stereo not drawn)	72	0.83	84	34	17	13
O=C(NCCc1ccccc1)c1ccncc1	116	2.2	130*	-11	-33	33
Cn1c(-c2nnn(-c3ccc(F)cc3)n2)cc2ccccc21	x	4.1*	149*	x	-51	159*
Cc1ccc2nc(-c3sc4nc(C)ccc4c3N)[nH]c2c1	82	5.9*	118	23	-19	114
CC(C)CN(CC(C)C)C(=O)C12CCC(C)(C(=O)O1)C2(C)C (stereo not drawn)	106	1.6	114	-4	-15	8
COc1ccc(CNC(=S)NC(C)CCc2ccccc2)cc1 (stereo not drawn)	102	1.1	98	-1	2	-12
O=C(NC(=S)Nc1nc2c(s1)CSc1ccccc1-2)c1ccccc1	167*	1.2	87	-82	15	-5
CC(C)(C)c1ccc(-c2nc(C#N)c(NCc3ccncc3)o2)cc1	107	2.3	131*	-2	-34	x
CCOC(=O)c1ccc2nc(C)c(CCC(C)=O)c(Cl)c2c1	94	1.7	129*	14	-32	53
SMILES	STAT3 act	NF-kB neuron act	STAT1 act	STAT3 blocker	STAT1 inh	APP 5'UTR act
Cc1cc(C)nc(NC(=O)CSc2nc3ccccc3s2)n1	117	3.1	119	-12	-20	48
CCOC(=O)C1=C(N)OC2=C(C(=O)CC(C)(C)C2)C1c1cc(CSc2nnnn2C)cs1 (stereo not drawn)	85	1.1	99	22	-1	14
O=C(NC1CCCCCCC1)c1cc(F)c(F)cc1Cl	115	1.6	130*	-6	-32	32
C(=N\Nc1nc2ccccc2[nH]1)/c1ccccn1	12	0.9	13	111*	93*	72
O=C(COC(=O)CC(c1ccccc1)c1ccccc1)Nc1c(F)cccc1F	106	1.2	103	-4	-3	2
O=C(Nc1ccccc1)c1cc2ccccc2c(=O)s1	105	1.3	146*	-6	-52	61
Cc1cc(C)n(C(CC(=O)O)C(=O)O)n1 (stereo not drawn)	100	1	105	6	-6	139*

Source: PubChem (several laboratories)
